Data from ChEMBL document CHEMBL2057149 (J Med Chem, 2012).
pIC50, pKd, pKi: −log10 of the molar value. Each block holds one compound with its values, some of them ahead of it. Calls of active or inactive are those of the source. No cut-off for these calls is given here.

Key:
Plasma [1] = experiment: Anticoagulant activity in pooled human plasma assessed as activated partial thromboplastin time at 0.1 mg/ml; assay type: ADME, cell-free
Procedure, shortened: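 APTT of pooled normal human plasma measured with compound at 0–100 μg/mL in PBS on a ball coagulameter, using unfractionated heparin as the reference. Normal range 26–36 s; coefficient of variation 2% at 36 s and 5–7% at 90 s or above. Values are the mean of two determinations.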

Plasma [2] = experiment: Anticoagulant activity in pooled human plasma assessed as prolongation of the recalcification time at 0.1 mg/ml by Heptest assay; assay type: ADME, cell-free
Procedure, shortened: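 Heptest clotting time in pooled normal human plasma; normal range 13–20 s. Values are the mean of two determinations.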

HUVEC [3] = experiment: Antiangiogenic activity in FGF2-stimulated HUVEC cells after 72 hrs by CellTiter assay; assay type: functional, cell-based; settings: Homo sapiens
[4] = target: Vascular endothelial growth factor A (Homo sapiens) (UniProt P15692); experiment: Binding affinity to VEGF by surface plasmon resonance assay
Heparanase = target: T1, Heparanase (Homo sapiens, UniProt Q9Y251); experiment: Inhibition of human recombinant heparanase after 2 to 24 hrs by WST1 dye based fondaparinux assay
T1 sequence (Q9Y251 whole entry): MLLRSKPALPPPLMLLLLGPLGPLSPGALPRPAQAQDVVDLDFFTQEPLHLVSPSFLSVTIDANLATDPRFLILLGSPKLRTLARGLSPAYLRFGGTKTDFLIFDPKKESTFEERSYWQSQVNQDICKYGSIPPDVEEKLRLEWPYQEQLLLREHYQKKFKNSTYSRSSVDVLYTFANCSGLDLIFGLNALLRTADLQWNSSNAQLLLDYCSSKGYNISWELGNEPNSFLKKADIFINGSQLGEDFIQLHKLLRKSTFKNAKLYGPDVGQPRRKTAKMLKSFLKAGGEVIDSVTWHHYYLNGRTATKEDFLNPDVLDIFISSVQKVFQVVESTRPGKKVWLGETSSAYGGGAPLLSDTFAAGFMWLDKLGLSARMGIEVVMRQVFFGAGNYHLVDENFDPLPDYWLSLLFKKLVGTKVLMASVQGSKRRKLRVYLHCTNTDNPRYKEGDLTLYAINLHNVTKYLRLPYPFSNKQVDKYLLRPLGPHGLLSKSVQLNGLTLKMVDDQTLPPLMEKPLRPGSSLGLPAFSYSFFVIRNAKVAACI

[5] = target: Fibroblast growth factor 1 (Homo sapiens, UniProt P05230); experiment: Binding affinity to FGF-1 by surface plasmon resonance assay
Procedure, shortened: (§1)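 Solution-affinity SPR on heparin-coated CM4 chips. FGF-1 measured in HBS-EP (10 mM HEPES pH 7.4, 150 mM NaCl, 3.0 mM EDTA, 0.005% polysorbate 20); FGF-2 measured in HBS-EP with 300 mM NaCl. Kd is the average of at least duplicate measurements ± SD.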

HUVEC [6] = experiment: Antiangiogenic activity in FGF1-stimulated HUVEC cells after 72 hrs by CellTiter assay; assay type: functional, cell-based; settings: Homo sapiens
HMVEC [7] = experiment: Antiangiogenic activity in FGF1-stimulated HMVEC cells after 72 hrs by CellTiter assay; assay type: functional, cell-based; settings: Homo sapiens
HMVEC [8] = experiment: Antiangiogenic activity in FGF2-stimulated HMVEC cells after 72 hrs by CellTiter assay; assay type: functional, cell-based; settings: Homo sapiens
HUVEC [9] = experiment: Antiangiogenic activity in VEGF-stimulated HUVEC cells after 72 hrs by CellTiter assay; assay type: functional, cell-based; settings: Homo sapiens
[10] = target: Fibroblast growth factor 2 (Homo sapiens, UniProt P09038); experiment: Binding affinity to FGF-2 by surface plasmon resonance assay; procedure, shortened: as §1
HMVEC [11] = experiment: Antiangiogenic activity in VEGF-stimulated HMVEC cells after 72 hrs by CellTiter assay; assay type: functional, cell-based; settings: Homo sapiens

Chain of Fibroblast growth factor 2 (P09038 143-288 limits assumed): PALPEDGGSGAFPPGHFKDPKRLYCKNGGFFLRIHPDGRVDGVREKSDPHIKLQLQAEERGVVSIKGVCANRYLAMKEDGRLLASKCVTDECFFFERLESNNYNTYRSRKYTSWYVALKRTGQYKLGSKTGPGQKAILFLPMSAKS
Chain of Fibroblast growth factor 1 (P05230 whole entry): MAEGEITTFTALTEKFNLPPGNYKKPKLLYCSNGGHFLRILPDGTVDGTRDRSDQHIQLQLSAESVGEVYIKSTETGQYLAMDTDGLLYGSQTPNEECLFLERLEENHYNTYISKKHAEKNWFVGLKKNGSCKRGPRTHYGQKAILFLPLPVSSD

SMILES: CC(=O)O[C@H]1C[C@H]2[C@@H](CC[C@H]3C[C@@H](OS(=O)(=O)[O-])CC[C@@]32C)[C@@H]2CC[C@H]([C@H](C)CCC(=O)N[C@@H]3O[C@H](COS(=O)(=O)[O-])[C@@H](O[C@H]4O[C@H](COS(=O)(=O)[O-])[C@@H](O[C@H]5O[C@H](COS(=O)(=O)[O-])[C@@H](O[C@H]6O[C@H](COS(=O)(=O)[O-])[C@@H](OS(=O)(=O)[O-])[C@H](OS(=O)(=O)[O-])[C@H]6OS(=O)(=O)[O-])[C@H](OS(=O)(=O)[O-])[C@H]5OS(=O)(=O)[O-])[C@H](OS(=O)(=O)[O-])[C@H]4OS(=O)(=O)[O-])[C@H](OS(=O)(=O)[O-])[C@H]3OS(=O)(=O)[O-])[C@@]12C.[Na+].[Na+].[Na+].[Na+].[Na+].[Na+].[Na+].[Na+].[Na+].[Na+].[Na+].[Na+].[Na+].[Na+]
- APTT (Plasma [1]): 41 s
- Time (Plasma [2]): 26.8 s
- pIC50 (HUVEC [3]): < 4.30
- pKd [4]: 8.10
- pKi (Heparanase): 7.70
- pKd [5]: 8.90
- pIC50 (HUVEC [6]): < 4.30
- Activity (HMVEC [7]): Active
- Activity (HMVEC [8]): Active
- pIC50 (HUVEC [9]): < 4.30
- pKd [10]: 7.30
- Activity (HMVEC [11]): Active

SMILES: CC(C)CCC[C@@H](C)[C@H]1CC[C@H]2[C@@H]3CC[C@H]4C[C@@H](OCc5cn([C@@H]6O[C@H](COS(=O)(=O)[O-])[C@@H](O[C@@H]7O[C@H](COS(=O)(=O)[O-])[C@H](OS(=O)(=O)[O-])[C@H](OS(=O)(=O)[O-])[C@H]7OS(=O)(=O)[O-])[C@H](OS(=O)(=O)[O-])[C@H]6OS(=O)(=O)[O-])nn5)CC[C@]4(C)[C@H]3CC[C@]12C.[Na+].[Na+].[Na+].[Na+].[Na+].[Na+].[Na+]
- APTT (Plasma [1]): 39.6 s
- Time (Plasma [2]): 25.3 s
- pIC50 (HUVEC [3]): 5.61
- pKd [4]: 5.80
- pKi (Heparanase): 7.52
- pKd [5]: 6.21
- pIC50 (HUVEC [6]): 5.57
- Activity (HMVEC [7]): Active
- Activity (HMVEC [8]): Active
- pIC50 (HUVEC [9]): 5.58
- pKd [10]: 5.74
- Activity (HMVEC [11]): Active

- APTT (Plasma [1]): 51.1 s
- Time (Plasma [2]): 24.9 s
- pKd [4]: 6.42
SMILES: CCCCCCCCCCCCCCCCCC(=O)NCCCO[C@@H]1O[C@H](COS(=O)(=O)[O-])[C@@H](O[C@H]2O[C@H](COS(=O)(=O)[O-])[C@@H](O[C@H]3O[C@H](COS(=O)(=O)[O-])[C@@H](OS(=O)(=O)[O-])[C@H](OS(=O)(=O)[O-])[C@H]3OS(=O)(=O)[O-])[C@H](OS(=O)(=O)[O-])[C@H]2OS(=O)(=O)[O-])[C@H](OS(=O)(=O)[O-])[C@H]1OS(=O)(=O)[O-].[Na+].[Na+].[Na+].[Na+].[Na+].[Na+].[Na+].[Na+].[Na+].[Na+]
- Activity (HMVEC [7]): Active
- Activity (HMVEC [8]): Active
- Activity (HMVEC [11]): Active

- APTT (Plasma [1]): 63.3 s
- Time (Plasma [2]): 29.6 s
- pKd [4]: 8.98
- pKi (Heparanase): 8.26
- pKd [5]: 9.62
- pKd [10]: 7.41
SMILES: CC(C)CCC[C@@H](C)[C@H]1CC[C@H]2[C@@H]3CC[C@H]4C[C@@H](OCc5cn(CCCO[C@H]6O[C@H](COS(=O)(=O)[O-])[C@@H](OS(=O)(=O)[O-])[C@H](OS(=O)(=O)[O-])[C@@H]6O[C@H]6O[C@H](COS(=O)(=O)[O-])[C@@H](OS(=O)(=O)[O-])[C@H](O[C@H]7O[C@H](COS(=O)(=O)[O-])[C@@H](OS(=O)(=O)[O-])[C@H](O[C@H]8O[C@H](COS(=O)(=O)[O-])[C@@H](OS(=O)(=O)[O-])[C@H](O[C@H]9O[C@H](COS(=O)(=O)[O-])[C@@H](OS(=O)(=O)[O-])[C@H](OS(=O)(=O)[O-])[C@@H]9OS(=O)(=O)[O-])[C@@H]8OS(=O)(=O)[O-])[C@@H]7OS(=O)(=O)[O-])[C@@H]6OS(=O)(=O)[O-])nn5)CC[C@]4(C)[C@H]3CC[C@]12C.[Na+].[Na+].[Na+].[Na+].[Na+].[Na+].[Na+].[Na+].[Na+].[Na+].[Na+].[Na+].[Na+].[Na+].[Na+].[Na+]
- pIC50 (HUVEC [3]): 6.41
- pIC50 (HUVEC [6]): 6.00
- Activity (HMVEC [7]): Active
- Activity (HMVEC [8]): Active
- pIC50 (HUVEC [9]): 6.66
- Activity (HMVEC [11]): Active

SMILES: CC(C)CCC[C@@H](C)[C@H]1CC[C@H]2[C@@H]3CC[C@H]4C[C@@H](O[C@H]5O[C@H](COS(=O)(=O)[O-])[C@@H](OS(=O)(=O)[O-])[C@H](OS(=O)(=O)[O-])[C@@H]5OS(=O)(=O)[O-])CC[C@]4(C)[C@H]3CC[C@]12C.[Na+].[Na+].[Na+].[Na+]
- APTT (Plasma [1]): 36.1 s
- Time (Plasma [2]): 23.9 s
- pIC50 (HUVEC [3]): 5.54
- pKd [4]: 5.52
- pIC50 (HUVEC [6]): 5.66
- Activity (HMVEC [7]): Active
- Activity (HMVEC [8]): Active
- pIC50 (HUVEC [9]): 5.65
- pKd [10]: < 5.52
- Activity (HMVEC [11]): Active

SMILES: CC(C)CCC[C@@H](C)[C@H]1CC[C@H]2[C@@H]3CC[C@H]4C[C@@H](O[C@@H]5O[C@H](COS(=O)(=O)[O-])[C@@H](O[C@@H]6O[C@H](COS(=O)(=O)[O-])[C@@H](OS(=O)(=O)[O-])[C@H](OS(=O)(=O)[O-])[C@H]6OS(=O)(=O)[O-])[C@H](OS(=O)(=O)[O-])[C@H]5OS(=O)(=O)[O-])CC[C@]4(C)[C@H]3CC[C@]12C.[Na+].[Na+].[Na+].[Na+].[Na+].[Na+].[Na+]
- APTT (Plasma [1]): 38.8 s
- Time (Plasma [2]): 25.3 s
- pIC50 (HUVEC [3]): 5.25
- pKd [4]: 5.87
- pKd [5]: 6.06
- pIC50 (HUVEC [6]): 5.22
- Activity (HMVEC [7]): Active
- Activity (HMVEC [8]): Active
- pIC50 (HUVEC [9]): 5.25
- pKd [10]: 5.70
- Activity (HMVEC [11]): Active

SMILES: CC(C)CCC[C@@H](C)[C@H]1CC[C@H]2[C@@H]3CC[C@H]4C[C@@H](O[C@H]5O[C@H](COS(=O)(=O)[O-])[C@@H](OS(=O)(=O)[O-])[C@H](OS(=O)(=O)[O-])[C@@H]5O[C@H]5O[C@H](COS(=O)(=O)[O-])[C@@H](OS(=O)(=O)[O-])[C@H](OS(=O)(=O)[O-])[C@@H]5OS(=O)(=O)[O-])CC[C@]4(C)[C@H]3CC[C@]12C.[Na+].[Na+].[Na+].[Na+].[Na+].[Na+].[Na+]
- APTT (Plasma [1]): 40.6 s
- Time (Plasma [2]): 25.5 s
- pIC50 (HUVEC [3]): 5.65
- pKd [4]: 5.89
- pIC50 (HUVEC [6]): < 5.00
- Activity (HMVEC [7]): Active
- Activity (HMVEC [8]): Active
- pIC50 (HUVEC [9]): 5.74
- Activity (HMVEC [11]): Active

SMILES: CC(C)CCC[C@@H](C)[C@H]1CC[C@H]2[C@@H]3CC[C@H]4C[C@@H](OCc5cn([C@@H]6O[C@H](COS(=O)(=O)[O-])[C@@H](O[C@H]7O[C@H](COS(=O)(=O)[O-])[C@@H](OS(=O)(=O)[O-])[C@H](OS(=O)(=O)[O-])[C@H]7OS(=O)(=O)[O-])[C@H](OS(=O)(=O)[O-])[C@H]6OS(=O)(=O)[O-])nn5)CC[C@]4(C)[C@H]3CC[C@]12C.[Na+].[Na+].[Na+].[Na+].[Na+].[Na+].[Na+]
- APTT (Plasma [1]): 40.3 s
- Time (Plasma [2]): 26.7 s
- pIC50 (HUVEC [3]): 5.38
- pKd [4]: 5.71
- pIC50 (HUVEC [6]): 5.39
- Activity (HMVEC [7]): Active
- Activity (HMVEC [8]): Active
- pIC50 (HUVEC [9]): 5.95
- Activity (HMVEC [11]): Active

SMILES: CC(C)CCC[C@@H](C)[C@H]1CC[C@H]2[C@@H]3CC[C@H]4C[C@@H](O[C@@H]5O[C@H](COS(=O)(=O)[O-])[C@@H](O[C@H]6O[C@H](COS(=O)(=O)[O-])[C@@H](OS(=O)(=O)[O-])[C@H](OS(=O)(=O)[O-])[C@H]6OS(=O)(=O)[O-])[C@H](OS(=O)(=O)[O-])[C@H]5OS(=O)(=O)[O-])CC[C@]4(C)[C@H]3CC[C@]12C.[Na+].[Na+].[Na+].[Na+].[Na+].[Na+].[Na+]
- APTT (Plasma [1]): 38.6 s
- Time (Plasma [2]): 23.9 s
- pIC50 (HUVEC [3]): < 5.00
- pKd [4]: 5.92
- pKd [5]: 6.25
- pIC50 (HUVEC [6]): 5.40
- Activity (HMVEC [7]): Active
- Activity (HMVEC [8]): Active
- pIC50 (HUVEC [9]): 5.28
- pKd [10]: 5.66
- Activity (HMVEC [11]): Active
